A short description of assay [1]: reducers of endogenous Her2 protein level, primary screen, SKBR3 breast tumor cells, AlphaScreen, ATP viability (AID 461;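 active means Her2 level under about 52% in both replicate screens, with viability over 70% of control, limit read from the data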;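 on Her2 level: lower value means less Her2 protein in the cells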;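 on viability: percent of carrier control wells set as 100% viability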). Conditions: 18-24 h, measured here: SKBR3 viability, ATP luminescence, at 10 µM.
Assay [2] has as its target Receptor tyrosine-protein kinase erbB-2 (Homo sapiens) (UniProt P04626). The description is as above. Conditions: 18-24 h, at 10 µM, stronger effect = lower value.
A short description of assay [3]: SK-BR-3 cell growth inhibitors, pilot screen, 24 h, human (AID 572).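 Further: compound exposure lasted between 18 and 24 h rather than exactly 24 h; 100% = carrier-treated control wells.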 Conditions: SK-BR-3 viability, CellTiter-Glo luminescence, at 10 µM, stronger effect = lower value. Background: Cellular ATP, detected with luciferase, serves as a proxy for viable cell number.
A short description of assay [4]: HUVEC growth inhibition – cell-based, human, primary screen (AID 575;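 active means viability at or below 30% in both replicate assays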;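 further: 100% = median of untreated cell wells with 0.1% DMSO on each plate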). Conditions: HUVEC proliferation, CellTiter-Glo luminescence, 72 h; at 10 µM; stronger effect = lower value. The method in brief: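 Timing: 72 h treatment at 37 °C; material: HUVEC primary cells; technique: CellTiter-Glo luminescence measuring cellular ATP; controls: vehicle and MePR control wells; measure: percent of median DMSO-control luminescence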

Assay [5] is described as follows: growth inhibitors of H69AR lung tumor, primary screen, human, duplicate replicates (AID 580;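 active means viability at or under a set limit in both replicates, limit being median viability minus 3 SD, cut at about 48% in these data, passing the limit was not always enough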;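 further: 100% = mean luminescence of untreated wells and 0% = no signal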). Conditions: H69AR lung tumor cells viability, ATP luminescence, 72 h; at 10 µM; stronger effect = lower value.
A short description of assay [6]: reversal of MRP1-mediated doxorubicin resistance, pilot screen, H69AR cells, doxorubicin co-treatment (AID 601;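 active means viability loss from added drug above about 55%, and viability with drug at most 40%, in both replicates, limit read from the data, passing the limit was not always enough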). Conditions: CellTiter-Glo, 72 h, at 10 µM; for differential viability (reversal): stronger effect = higher value.
A short description of assay [7]: 384-well plate pilot, post-Golgi transport modulator project, inhibition of yeast transport mutant growth (AID 636; in the data active means inhibition above about 31%). Conditions: absorbance 615 nm, about 18 h, stronger effect = higher value.
Assay [8] can be described thus: growth suppression of yeast trafficking mutant, preliminary HTS, modulators of trafficking downstream of Golgi apparatus project, 1536-format plate, OD 615 nm (AID 637; in the data active means inhibition above about 30%). Conditions: yeast transport mutant growth, absorbance 615 nm, 18 h; stronger effect = higher value.
The mark [9] stands for this setting: H69AR cells + 2 uM doxorubicin, measured here: viability with 2 uM doxorubicin, stronger effect = lower value.
Setting [10] is: H69AR cells, compound alone cytotoxicity.

The structures appear in SMILES notation. Calls of active or inactive are those of the source.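 How the source made its calls, unless noted: active means viability at or below 10% of carrier control in both of two separate runs; inconclusive means viability at or below 10% in only one of the two runs; inactive means the rest.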

Here are results for 14 compounds from PubChem BioAssay.

Receptor tyrosine-protein kinase erbB-2 (Homo sapiens), sequence (P04626 whole entry, looked up): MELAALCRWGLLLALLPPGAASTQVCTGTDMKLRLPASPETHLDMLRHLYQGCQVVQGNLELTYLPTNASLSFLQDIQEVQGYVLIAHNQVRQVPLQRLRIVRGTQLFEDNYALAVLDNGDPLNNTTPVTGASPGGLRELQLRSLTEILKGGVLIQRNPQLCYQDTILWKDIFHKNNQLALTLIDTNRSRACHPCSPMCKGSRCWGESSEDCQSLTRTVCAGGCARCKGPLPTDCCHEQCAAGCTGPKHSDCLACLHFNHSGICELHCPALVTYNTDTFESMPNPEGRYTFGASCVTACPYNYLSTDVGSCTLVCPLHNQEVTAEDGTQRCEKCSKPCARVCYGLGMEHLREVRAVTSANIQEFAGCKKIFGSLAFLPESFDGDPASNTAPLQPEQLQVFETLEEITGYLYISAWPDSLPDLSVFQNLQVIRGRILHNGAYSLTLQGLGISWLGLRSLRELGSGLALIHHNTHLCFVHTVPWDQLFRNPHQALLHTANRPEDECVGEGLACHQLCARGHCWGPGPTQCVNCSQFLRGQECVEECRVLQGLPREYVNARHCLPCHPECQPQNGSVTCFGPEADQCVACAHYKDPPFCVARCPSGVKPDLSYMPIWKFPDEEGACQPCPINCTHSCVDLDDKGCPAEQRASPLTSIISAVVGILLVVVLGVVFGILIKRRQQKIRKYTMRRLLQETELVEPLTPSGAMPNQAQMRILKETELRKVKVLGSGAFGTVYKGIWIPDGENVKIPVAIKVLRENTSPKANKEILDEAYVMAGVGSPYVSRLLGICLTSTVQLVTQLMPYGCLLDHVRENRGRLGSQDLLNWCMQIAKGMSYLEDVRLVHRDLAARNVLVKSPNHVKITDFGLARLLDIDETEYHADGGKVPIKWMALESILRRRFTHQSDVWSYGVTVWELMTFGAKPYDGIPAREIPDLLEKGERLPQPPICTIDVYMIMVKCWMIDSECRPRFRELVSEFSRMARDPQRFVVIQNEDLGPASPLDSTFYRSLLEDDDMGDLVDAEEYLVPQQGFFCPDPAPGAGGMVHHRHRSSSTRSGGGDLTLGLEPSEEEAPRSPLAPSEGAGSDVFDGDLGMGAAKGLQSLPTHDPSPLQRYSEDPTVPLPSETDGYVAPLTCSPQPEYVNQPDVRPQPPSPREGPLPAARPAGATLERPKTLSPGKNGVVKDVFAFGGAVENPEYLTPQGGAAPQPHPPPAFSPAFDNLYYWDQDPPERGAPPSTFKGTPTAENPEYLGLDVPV

For `COc1cc(C2c3c(oc4c(C)cc(C)cc4c3=O)C(=O)N2Cc2cccnc2)cc(OC)c1OC` (stereo not given), the viability (commonly a read-out of living cells in per cent, often relative to untreated cells) is 110% in assay [1]; 110% (inactive) in assay [3]; 97.6% (inactive) in assay [4]; 110% (inactive) in assay [5]; 104% in assay [6] (setting [9]); 110% in assay [6] (setting [10]). The Her2 level in assay [2] is 114% (inactive). In addition, in assay [6] (H69AR cells + 2 uM doxorubicin), the differential viability (reversal) was 6.48% (inactive). For the same compound, the inhibition (commonly the relative decrease from the control value, in per cent) was 1.33% (inactive) in assay [7] and -3.06% (inactive) in assay [8].
As for `CCC1(C)Cc2c(C#N)c(N)n(-c3ccccc3)c(=O)c2CO1` (stereo not given), the viability was 100% in assay [1]; 100% (inactive) in assay [3]; 104% (inactive) in assay [4]; 109% (inactive) in assay [5]; 89.7% in assay [6] (setting [9]); 109% in assay [6] (setting [10]). Moreover, in assay [2], the Her2 level is 106% (inactive). Besides, the differential viability (reversal) in assay [6] (H69AR cells + 2 uM doxorubicin) was 19.4% (inactive). In addition, the inhibition in assay [7] was -0.13% (inactive); in assay [8], -3.64% (inactive).
For `O=C1c2ccccc2C(O)(Cc2ccccc2)N1Cc1ccco1` (stereo not given), the viability in assay [1] was 88.5%; in assay [3], 88.5% (inactive); in assay [4], 89% (inactive); in assay [5], 95.7% (inactive); in assay [6] (setting [9]) it was 85.6%; in assay [6] (setting [10]), 95.7%. For the same compound, the Her2 level in assay [2] was 104% (inactive). Moreover, the differential viability (reversal) in assay [6] (H69AR cells + 2 uM doxorubicin) was 10.1% (inactive). The inhibition in assay [7] is -2.37% (inactive); in assay [8] it was -9.19% (inactive).
For the compound `C=C(c1cccc2ccccc12)P(=O)(O)O`, the viability is 116% in assay [1]; 116% (inactive) in assay [3]; 104% (inactive) in assay [4]; 92.9% (inactive) in assay [5]; 86.5% in assay [6] (setting [9]); 92.9% in assay [6] (setting [10]). The Her2 level in assay [2] is 99.5% (inactive). The differential viability (reversal) in assay [6] (H69AR cells + 2 uM doxorubicin) was 6.39% (inactive). Besides, the inhibition in assay [7] was -6.45% (inactive); in assay [8], 4.75% (inactive).
As to `CCOc1cc(C(=O)NCc2nnc(SCC(=O)OC)n2C)cc(OCC)c1OCC`, the viability is 98% in assay [1]; 98% (inactive) in assay [3]; 104% (inactive) in assay [4]; 95.8% (inactive) in assay [5]; 87.5% in assay [6] (setting [9]); 95.8% in assay [6] (setting [10]). Also, the Her2 level in assay [2] was 85% (inactive). Further, the differential viability (reversal) in assay [6] (H69AR cells + 2 uM doxorubicin) was 8.31% (inactive). Besides, the results for the inhibition in assay [7] and in assay [8] were -6.84% (inactive) and -2% (inactive), respectively.
On to `O=C(NCC1CCCO1)C1CCCN(Cc2cnn(-c3ccccc3)c2-n2cccc2)C1` (stereo not given), for which the viability in assay [1] is 83.5%; in assay [3], 83.5% (inactive); in assay [4], 83.4% (inactive); in assay [5] it was 85.2% (inactive); in assay [6] (setting [9]), 44.5%; in assay [6] (setting [10]) it was 85.2%. Also, the Her2 level in assay [2] was 124% (inactive). The differential viability (reversal) in assay [6] (H69AR cells + 2 uM doxorubicin) is 40.7% (inactive). Besides, the inhibition in assay [7] is -1.45% (inactive); in assay [8], -8.33% (inactive).
For the compound `COC(=O)CSc1cc(C)nc(NC(C)=O)n1`, the viability in assay [1] was 93.5%; in assay [3], 93.5% (inactive); in assay [4], 102% (inactive); in assay [5], 101% (inactive); in assay [6] (setting [9]) it was 94.2%; in assay [6] (setting [10]), 101%. Further, the Her2 level in assay [2] was 83.5% (inactive). The differential viability (reversal) in assay [6] (H69AR cells + 2 uM doxorubicin) is 6.47% (inactive). The results for the inhibition in assay [7] and in assay [8] were -3.92% (inactive) and -0.95% (inactive), respectively.
Consider `c1ccc(-c2cn3c4c(sc3n2)CCCC4)cc1`, for which the viability in assay [1] is 89%; in assay [3], 89% (inactive); in assay [4], 46% (inactive); in assay [5], 39.9% (active); in assay [6] (setting [9]), 65.2%; in assay [6] (setting [10]), 39.9%. The Her2 level in assay [2] was 76% (inactive). In addition, the differential viability (reversal) in assay [6] (H69AR cells + 2 uM doxorubicin) was -25.4% (inactive). In addition, the inhibition is -2.37% (inactive) in assay [7] and 1.27% (inactive) in assay [8].
On to `COc1ccc2c(C(F)(F)F)cc(=O)oc2c1C`, for which the viability in assay [1] was 92%; in assay [3], 92% (inactive); in assay [4], 110% (inactive); in assay [5], 99.8% (inactive); in assay [6] (setting [9]), 93.3%; in assay [6] (setting [10]), 99.8%. Moreover, the Her2 level in assay [2] is 99.5% (inactive). For the same compound, the differential viability (reversal) in assay [6] (H69AR cells + 2 uM doxorubicin) is 6.5% (inactive). Further, the inhibition in assay [7] is -4.67% (inactive); in assay [8] it was 9.68% (inactive).
On to `COc1ccc2c(CC(=O)Nc3nnc(C4CC4)s3)coc2c1`, for which the viability is 120% in assay [1]; 120% (inactive) in assay [3]; 89.4% (inactive) in assay [4]; 99.4% (inactive) in assay [5]; 94.1% in assay [6] (setting [9]); 99.4% in assay [6] (setting [10]). In addition, in assay [2], the Her2 level was 81% (inactive). Moreover, the differential viability (reversal) in assay [6] (H69AR cells + 2 uM doxorubicin) is 5.3% (inactive). For the same compound, the inhibition in assay [7] was -7.26% (inactive); in assay [8], -1.9% (inactive).
Take `Cc1ccc(-c2noc(CCC(=O)NC3CCCc4ccccc43)n2)cc1` (stereo not given): the viability is 75% in assay [1]; 75% (inactive) in assay [3]; 83.6% (inactive) in assay [4]; 92.5% (inactive) in assay [5]; 86.4% in assay [6] (setting [9]); 92.5% in assay [6] (setting [10]). Further, the Her2 level in assay [2] is 85.5% (inactive). For the same compound, in assay [6] (H69AR cells + 2 uM doxorubicin), the differential viability (reversal) is 6.05% (inactive). The inhibition in assay [7] was -4.87% (inactive); in assay [8], -4.67% (inactive).
Regarding `CCn1nnnc1SCC(=O)Nc1nnc(C(C)C)s1`, the viability in assay [1] is 88.5%; in assay [3], 88.5% (inactive); in assay [4], 103% (inactive); in assay [5], 92.2% (inactive); in assay [6] (setting [9]), 89.8%; in assay [6] (setting [10]), 92.2%. For the same compound, the Her2 level in assay [2] was 84.5% (inactive). For the same compound, the differential viability (reversal) in assay [6] (H69AR cells + 2 uM doxorubicin) is 2.35% (inactive). Also, the results for the inhibition in assay [7] and in assay [8] were -4.4% (inactive) and 3.11% (inactive), respectively.
As for `Cc1ccc2[nH]c3c(c2c1)CCc1cn[nH]c1-3`, the viability in assay [1] was 132%; in assay [3] it was 132% (inactive); in assay [4], 66.4% (inactive); in assay [5], 38.4% (active); in assay [6] (setting [9]), 56.7%; in assay [6] (setting [10]), 38.4%. Besides, in assay [2], the Her2 level is 68% (inactive). Besides, the differential viability (reversal) in assay [6] (H69AR cells + 2 uM doxorubicin) was -18.3% (inactive). For the same compound, the inhibition in assay [7] was -0.8% (inactive); in assay [8], -8.23% (inactive).
As for `COCCCNC(=O)c1ccccc1NS(=O)(=O)c1ccc(C)cc1`, the viability in assay [1] was 91%; in assay [3] it was 91% (inactive); in assay [4], 92.1% (inactive); in assay [5] it was 101% (inactive); in assay [6] (setting [9]) it was 91.2%; in assay [6] (setting [10]) it was 101%. Moreover, the Her2 level in assay [2] is 98% (inactive). The differential viability (reversal) in assay [6] (H69AR cells + 2 uM doxorubicin) is 9.35% (inactive). Further, the results for the inhibition in assay [7] and in assay [8] were -4.27% (inactive) and -5.24% (inactive), respectively.
